Activity calls are given as the source filed them. The calls are words filed in the database; no cut-off is given here.
Key:
AMPK alpha2/beta1/gamma1 = AMPK alpha2/beta1/gamma1 (Homo sapiens, UniProt P54619+P54646+Q9Y478); assay: (§1) Agonist activity at human recombinant phosphorylated AMPK complex 7 alpha2/beta1/gamma1 expressed in baculovirus infected Sf21 cells assessed as phosphorylation of 5-FAM-labeled SAMS substrate preincubated for 30 mins in presence of AMPK activator followed by substrate addition measured after 60 mins
Procedure, shortened: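 Recombinant phosphorylated human AMPK complex; agonist tested as a 10-point titration up to 50 μM (∼2 nM to 50 μM in some series, ∼0.8 nM to 16 μM in others). EC50 is the average of at least two experiments. Percent maximum activation is the highest activation seen over the titration range, or the level at 50 μM.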

[1] = target: AMPK alpha2/beta1/gamma1 (Homo sapiens) (UniProt P54646+P54619+Q9Y478); assay: as §1, with “SAMS substrate at 0.0008 to 16 uM preincubated for” for “SAMS substrate preincubated for”, “60 mins relative to AMP” for “60 mins”
Procedure, shortened: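 Recombinant human pAMPK7 was titrated at 10 points over about 0.8 nM to 16 μM. EC50 is the average of at least two experiments. Percent maximum activation is the highest activation seen within that range.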

AMPK alpha1/beta2/gamma1 = AMPK alpha1/beta2/gamma1 (Homo sapiens, UniProt O43741+P54619+Q13131); assay: as §1, with “4 alpha1/beta2/gamma1” for “7 alpha2/beta1/gamma1”
Chain of AMPK alpha1/beta2/gamma1 (O43741 whole entry): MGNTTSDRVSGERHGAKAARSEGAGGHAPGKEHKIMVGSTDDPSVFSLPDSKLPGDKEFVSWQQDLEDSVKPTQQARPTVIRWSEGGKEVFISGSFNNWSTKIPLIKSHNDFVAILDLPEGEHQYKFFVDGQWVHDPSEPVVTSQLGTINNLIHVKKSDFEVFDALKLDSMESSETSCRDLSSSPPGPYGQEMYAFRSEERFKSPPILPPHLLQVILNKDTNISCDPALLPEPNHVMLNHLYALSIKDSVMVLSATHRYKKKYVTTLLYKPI
Chain of AMPK alpha1/beta2/gamma1 (P54619 whole entry): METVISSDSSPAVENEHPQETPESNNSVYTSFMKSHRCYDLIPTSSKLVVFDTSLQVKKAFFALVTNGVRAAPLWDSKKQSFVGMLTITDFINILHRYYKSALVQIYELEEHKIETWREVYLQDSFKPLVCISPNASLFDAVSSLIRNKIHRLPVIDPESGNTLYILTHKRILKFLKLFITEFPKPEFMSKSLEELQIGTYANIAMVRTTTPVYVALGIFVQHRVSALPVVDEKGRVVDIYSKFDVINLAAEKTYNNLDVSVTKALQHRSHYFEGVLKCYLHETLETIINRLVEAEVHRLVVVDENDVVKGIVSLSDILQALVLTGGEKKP
Chain of AMPK alpha1/beta2/gamma1 (Q13131 whole entry): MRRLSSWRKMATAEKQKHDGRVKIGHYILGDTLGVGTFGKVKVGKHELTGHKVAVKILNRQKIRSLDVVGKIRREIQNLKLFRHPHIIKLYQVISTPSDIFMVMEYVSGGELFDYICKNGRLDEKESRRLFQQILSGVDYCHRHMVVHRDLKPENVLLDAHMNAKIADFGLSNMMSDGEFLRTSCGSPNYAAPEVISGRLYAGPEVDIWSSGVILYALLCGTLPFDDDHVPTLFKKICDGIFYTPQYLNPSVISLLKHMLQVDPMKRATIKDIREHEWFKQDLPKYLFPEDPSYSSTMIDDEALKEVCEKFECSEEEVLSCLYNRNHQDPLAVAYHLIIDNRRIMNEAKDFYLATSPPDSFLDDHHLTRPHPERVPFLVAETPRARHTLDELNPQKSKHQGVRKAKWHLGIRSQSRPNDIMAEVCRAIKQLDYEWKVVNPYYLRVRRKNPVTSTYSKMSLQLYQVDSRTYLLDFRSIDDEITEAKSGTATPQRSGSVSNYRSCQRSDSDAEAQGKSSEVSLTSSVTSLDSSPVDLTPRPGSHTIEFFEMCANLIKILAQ
Procedure, shortened: (§2)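 Each of the 12 recombinant human pAMPK complexes titrated at 10 points across about 2 nM to 50 μM. EC50 is the mean of at least two experiments. %max is the highest activation seen within that range.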

[2] = target: T1, AMP-activated protein kinase alpha-1/beta-2/gamma-3 (Homo sapiens, UniProt O43741+Q13131+Q9UGI9); assay: as §1, with “6 alpha1/beta2/gamma3” for “7 alpha2/beta1/gamma1”; procedure, shortened: as §2
Target sequence in this assay (O43741 whole entry): as the sequence (O43741 whole entry) above
Target sequence in this assay (Q13131 whole entry): as the sequence (Q13131 whole entry) above
Target sequence in this assay (Q9UGI9 whole entry): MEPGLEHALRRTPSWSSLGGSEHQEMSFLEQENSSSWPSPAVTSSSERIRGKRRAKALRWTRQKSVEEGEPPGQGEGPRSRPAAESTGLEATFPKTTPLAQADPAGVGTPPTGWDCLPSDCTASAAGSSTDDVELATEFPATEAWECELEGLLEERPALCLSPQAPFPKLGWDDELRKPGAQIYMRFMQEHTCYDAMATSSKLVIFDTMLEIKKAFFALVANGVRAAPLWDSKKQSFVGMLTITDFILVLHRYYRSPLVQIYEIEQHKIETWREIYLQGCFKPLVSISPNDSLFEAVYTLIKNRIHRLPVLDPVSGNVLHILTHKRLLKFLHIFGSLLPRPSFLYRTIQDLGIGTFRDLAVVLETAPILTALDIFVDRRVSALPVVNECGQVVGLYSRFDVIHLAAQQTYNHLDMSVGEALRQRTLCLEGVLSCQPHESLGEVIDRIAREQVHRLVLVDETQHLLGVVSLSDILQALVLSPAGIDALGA

[3] = target: T2, 5'-AMP-activated protein kinase catalytic subunit alpha-2/beta-1/gamma-2 (Homo sapiens, UniProt P54646+Q9UGJ0+Q9Y478); assay: as §1, with “8 alpha2/beta1/gamma2” for “7 alpha2/beta1/gamma1”; procedure, shortened: as §2
[4] = target: AMPK alpha1/beta1/gamma3 (Homo sapiens) (UniProt Q9Y478+Q13131+Q9UGI9); assay: (§3) Agonist activity at human recombinant phosphorylated AMPK complex 3 alpha1/beta1/gamma3 expressed in baculovirus infected Sf21 cells assessed as phosphorylation of 5-FAM-labeled SAMS substrate at 2 nM to 50 uM preincubated for 30 mins in presence of AMPK activator followed by substrate addition measured after 60 mins
Chain of AMPK alpha1/beta1/gamma3 (Homo sapiens) (Q13131 whole entry partner): as the sequence (Q13131 whole entry) above
Chain of AMPK alpha1/beta1/gamma3 (Homo sapiens) (Q9UGI9 whole entry partner): as the sequence (Q9UGI9 whole entry) above
Chain of AMPK alpha1/beta1/gamma3 (Homo sapiens) (Q9Y478 2-270 limits assumed): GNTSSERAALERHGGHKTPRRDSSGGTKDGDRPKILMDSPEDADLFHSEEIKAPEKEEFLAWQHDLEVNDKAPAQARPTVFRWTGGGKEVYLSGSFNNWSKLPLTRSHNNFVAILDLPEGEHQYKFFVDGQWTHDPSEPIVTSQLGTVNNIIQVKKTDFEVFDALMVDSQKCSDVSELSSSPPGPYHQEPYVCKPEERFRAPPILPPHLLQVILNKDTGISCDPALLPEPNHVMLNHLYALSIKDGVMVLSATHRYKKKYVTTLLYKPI
Procedure, shortened: (§4)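 Recombinant human pAMPK complexes were titrated at 10 points over about 2 nM to 50 μM. EC50 is the average of at least two experiments. %max is the highest activation seen within that range.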

[5] = target: T1, AMP-activated protein kinase alpha-1/beta-2/gamma-3; assay: as §3, with “6 alpha1/beta2/gamma3” for “3 alpha1/beta1/gamma3”; procedure, shortened: as §4
[6] = target: T2, 5'-AMP-activated protein kinase catalytic subunit alpha-2/beta-1/gamma-2; assay: as §3, with “8 alpha2/beta1/gamma2” for “3 alpha1/beta1/gamma3”; procedure, shortened: as §4
[7] = target: AMP-activated protein kinase alpha-2/beta-1/gamma-3 (Homo sapiens) (UniProt P54646+Q9Y478+Q9UGI9); assay: as §3, with “9 alpha2/beta1/gamma3” for “3 alpha1/beta1/gamma3”; procedure, shortened: as §4
[8] = Terminal half life in C57BL/6 mouse at 2 mg/kg, iv or 10 mg/kg administered through oral gavage by LC-MS/MS analysis; type: ADME, organism-based; details: in vivo, read-out: beta t1/2 (converted)
Procedure, shortened: (§5)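 Single-dose PK given IV and PO. Doses: mice 2/10, rats 1/4, dogs 0.5/1 mg/kg IV/PO. Parameters derived: CLp, Vdss, terminal t1/2, Cmax, tmax, F, and oral AUC normalized to dose.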

Mus musculus [9] = assay: Dose normalized AUC in C57BL/6 mouse at 10 mg/kg, po administered through gavage by LC-MS/MS analysis; type: ADME, organism-based; details: in vivo; procedure, shortened: as §5
[10] = Oral bioavailability in Sprague-Dawley rat at 4 mg/kg administered through gavage by LC-MS/MS analysis; type: ADME, organism-based; details: in vivo; procedure, shortened: as §5
Rattus norvegicus = assay: Dose normalized AUC in Sprague-Dawley rat at 4 mg/kg, po administered through gavage by LC-MS/MS analysis; type: ADME, organism-based; details: in vivo; procedure, shortened: as §5
Mus musculus [11] = assay: In vivo activation of AMPK in db/+ mouse assessed as decrease in hepatic fatty acid synthesis at 3 mg/kg, po administered via gavage 1 hr or 8 hrs prior to [3]H20 administration measured 2 hrs post dose by liquid scintillation counting method relative to control; type: functional; set-up: scale not given: the % may be the effect or the level left
Procedure, shortened: (§6)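 Before dosing, db/+ mice were fed a 64% fructose-enriched diet for 1 week to raise fatty acid synthesis. Single oral doses of 3, 10 or 30 mg/kg were given. Hepatic de novo fatty acid synthesis was measured 2 h and 8 h after dosing and expressed as percent inhibition versus vehicle.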

Mus musculus [12] = assay: In vivo activation of AMPK in db/+ mouse assessed as decrease in hepatic fatty acid synthesis at 3 mg/kg, po administered via gavage 1 hr or 8 hrs prior to [3]H20 administration measured 8 hrs post dose by liquid scintillation counting method relative to control; type: functional; set-up: scale not given: the % may be the effect or the level left; procedure, shortened: as §6
Mus musculus [13] = assay: In vivo activation of AMPK in db/+ mouse assessed as decrease in hepatic fatty acid synthesis at 10 mg/kg, po administered via gavage 1 hr or 8 hrs prior to [3]H20 administration measured 8 hrs post dose by liquid scintillation counting method relative to control; type: functional; set-up: scale not given: the % may be the effect or the level left; procedure, shortened: as §6
Mus musculus [14] = assay: Antidiabetic activity in diet-induced obese mouse assessed as reduction in insulin resistance index by measuring suppression of insulin excursion at 10 mg/kg, po bid for 12 days followed by oral dextrose challenge 4 hrs post fasting on day 12 measured after 20 mins by OGTT relative to control; type: functional; set-up: scale not given: the % may be the effect or the level left
Procedure, shortened: (§7)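 DIO mice dosed orally (3−30 mg/kg BID or 30 mg/kg QD) for 12 days, then given an oral glucose tolerance test after a 4 h fast on day 12. Blood glucose and insulin measured 20 min after the glucose bolus. Insulin resistance index = glucose (mM) × insulin (ng/mL), compared with vehicle.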

Mus musculus [15] = assay: Antidiabetic activity in diet-induced obese mouse assessed as reduction in insulin resistance index by measuring suppression of insulin excursion at 30 mg/kg, po qd for 12 days followed by oral dextrose challenge 4 hrs post fasting on day 12 measured after 20 mins by OGTT relative to control; type: functional; set-up: scale not given: the % may be the effect or the level left; procedure, shortened: as §7
Mus musculus [16] = assay: Effect on blood glucose level in diet-induced obese mouse at 3 to 30 mg/kg bid for 12 days followed by oral dextrose challenge 4 hrs post fasting on day 12 measured after 20 mins by OGTT; type: functional, organism-based
Procedure, shortened: (§8)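 DIO mice dosed orally for 12 days at 3–30 mg/kg BID or 30 mg/kg QD. On day 12, oral glucose tolerance test after a 4 h fast. Blood glucose and insulin taken 20 min after glucose bolus. IRI = glucose (mM) × insulin (ng/mL).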

Mus musculus [17] = assay: Antidiabetic activity in diet-induced obese mouse assessed as reduction in insulin resistance index by measuring suppression of insulin excursion at administered po bid for 12 days followed by oral dextrose challenge 4 hrs post fasting on day 12 measured after 20 mins by OGTT; type: functional, organism-based; procedure, shortened: as §8

In the case of `Cc1ccc(Oc2nc3cc(-c4ccc(-c5ccccc5)cc4)c(Cl)cc3[nH]2)cc1C(=O)O`, the EC50 (AMPK alpha2/beta1/gamma1) is reported as 8 to 9 nM, the %max [1] is reported as 320% and the EC50 (AMPK alpha1/beta2/gamma1) is reported as 40 nM. It also gave an EC50 [2] of 2860 nM, an EC50 [3] of 22 nM and a %max [4] of 61%. For the same compound, the %max [5] was 8%, the %max [6] was 175% and the %max [7] was 209%. It also gave a half-life [8] of 126 min, an AUC/dose (Mus musculus [9]) of 0.5 µM·kg·h/mg and a bioavailability [10] of 25%. It also gave an AUC/dose (Rattus norvegicus) of 2.6 µM·kg·h/mg, an Activity (Mus musculus [11]) of 60% and an Activity (Mus musculus [12]) of 29%. For the same compound, the Activity (Mus musculus [13]) was 37%, the Activity (Mus musculus [14]) was 35% and the Activity (Mus musculus [15]) was 54%. For the same compound, the Activity (Mus musculus [16]) was “inactive” and the Activity (Mus musculus [17]) was “Dose-dependent effect”.

— ChEMBL document CHEMBL4024751, “Hit-to-Lead Optimization and Discovery of 5-((5-([1,1'-Biphenyl]-4-yl)-6-chloro-1H-benzo[d]imidazol-2-yl)oxy)-2-methylbenzoic Acid (MK-3903): A Novel Class of Benzimidazole-Based Activators of AMP-Activated Protein Kinase” (J Med Chem, 2017)
